Assay results of several laboratories.
Each line is one published result; the experiments were not run side by side.
Target: Ephrin type-B receptor 1 (EPHB1, Homo sapiens, UniProt P54762)
One construct used (P54762 18-984): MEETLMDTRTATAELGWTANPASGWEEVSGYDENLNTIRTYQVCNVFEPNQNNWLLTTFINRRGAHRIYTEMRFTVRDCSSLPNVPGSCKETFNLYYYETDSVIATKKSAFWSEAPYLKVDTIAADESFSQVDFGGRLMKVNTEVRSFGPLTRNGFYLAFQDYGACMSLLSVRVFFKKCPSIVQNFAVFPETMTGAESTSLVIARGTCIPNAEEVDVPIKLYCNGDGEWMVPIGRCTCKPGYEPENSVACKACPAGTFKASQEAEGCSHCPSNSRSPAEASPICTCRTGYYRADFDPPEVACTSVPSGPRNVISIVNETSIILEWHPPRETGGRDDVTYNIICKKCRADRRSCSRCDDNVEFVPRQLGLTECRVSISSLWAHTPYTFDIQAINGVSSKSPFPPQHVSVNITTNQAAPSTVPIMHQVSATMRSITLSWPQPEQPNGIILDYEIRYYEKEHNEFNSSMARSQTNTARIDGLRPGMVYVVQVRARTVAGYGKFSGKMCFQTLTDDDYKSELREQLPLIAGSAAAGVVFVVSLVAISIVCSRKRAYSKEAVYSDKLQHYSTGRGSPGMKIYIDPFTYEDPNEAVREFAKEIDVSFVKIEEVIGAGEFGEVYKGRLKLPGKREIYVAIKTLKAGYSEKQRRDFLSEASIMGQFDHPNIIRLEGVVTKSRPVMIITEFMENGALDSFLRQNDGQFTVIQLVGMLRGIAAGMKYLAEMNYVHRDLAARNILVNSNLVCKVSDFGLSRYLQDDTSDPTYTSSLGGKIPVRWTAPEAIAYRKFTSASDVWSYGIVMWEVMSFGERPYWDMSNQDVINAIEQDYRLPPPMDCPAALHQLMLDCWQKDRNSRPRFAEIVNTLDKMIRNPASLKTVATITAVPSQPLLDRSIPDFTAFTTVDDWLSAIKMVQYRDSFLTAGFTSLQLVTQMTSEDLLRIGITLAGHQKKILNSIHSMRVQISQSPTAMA

| Compound | observed | method | tested at | remaining binding |
| --- | --- | --- | --- | --- |
| CCS(=O)(=O)c1cc2cc(C[C@](O)(CC(C)(C)c3ccc(F)cc3C(N)=O)C(F)(F)F)[nH]c2cn1 | cell-free assay | competition with immobilised ligand | 1 µM | 86% |
| O=C(c1ccc(Nc2ncc(Cl)c(-c3ccc(Cl)s3)n2)cc1)N1CCC(N2CCCC2)CC1 | binding | competition with immobilised ligand | 1 µM | 30% |
| N[C@@H]1CCN(c2nccc(-c3cnn4ncccc34)n2)C1 | binding | – | 1 µM | 96% |
| CCN1CCN(Cc2ccc(C(=O)Nc3ccc(C)c(Oc4ccc5c(c4)CC(=O)N5)c3)cc2C(F)(F)F)CC1 | binding | competition with immobilised ligand | 1 µM | 100% |
| C=CC(=O)N1CCC(C(=O)NCC(=O)N2CCN(c3nc(-c4cnc(N)nc4C(F)F)nc(N4CCOCC4)n3)CC2)CC1 | binding | competition with immobilised ligand | 1 µM | 100% |
| c1ccc(N2CCN(Cc3nc4ccccc4[nH]3)CC2)nc1 | cell-free assay | competition with immobilised ligand | 1 µM | 100% |
| O=C(NCCCN1CCOCC1)c1ccc(Nc2ncc(Cl)c(-c3ccc(Cl)s3)n2)cc1 | binding | competition with immobilised ligand | 1 µM | 58% |
| N#CC1(c2ccccn2)CCN(Cc2cc(C(=O)N3CCCC3)c(=O)n3ccccc23)CC1 | cell-free assay | competition with immobilised ligand | 1 µM | 91% |
| C[C@@H]1CCN(c2nccc(-c3cnn4ncccc34)n2)C1 | binding | – | 1 µM | 97% |
| O=C(Nc1c[nH]nc1C(=O)NC1CCNCC1)c1cc(F)cc(F)c1 | binding | competition with immobilised ligand | 1 µM | 100% |
| O=C(N[C@H]1CCCCC/C=C\C2C[C@@]2(C(=O)O)NC(=O)[C@@H]2C[C@@H](Oc3ccncc3)CN2C1=O)OC1CCCC1 (stereo partly drawn) | cell-free assay | competition with immobilised ligand | 1 µM | 100% |
| COc1cnc(Nc2cccc(S(N)(=O)=O)c2)nc1N1CCN(c2ccccc2)C(=O)C1 | binding | competition with immobilised ligand | 1 µM | 100% |
| FC(F)(F)Oc1cccc(-c2cnc3ccc(-c4ccncc4)nn23)c1 | cell-free assay | competition with immobilised ligand | 5 µM | 82% |
| CNCc1ccccc1-c1csc([C@H](C)Nc2nc(C)nc3cc(OC)c(OC)cc23)c1 | cell-free assay | competition with immobilised ligand | 1 µM | 100% |
| c1cnn2ncc(-c3ccnc(N4CCC45COC5)n3)c2c1 | binding | – | 1 µM | 100% |
| COc1cnc(Nc2cccc(S(N)(=O)=O)c2)nc1N1CCN(c2ccccc2)CC1 | binding | competition with immobilised ligand | 1 µM | 97% |
| O=C(c1ccc(Nc2nccc(-c3cc4ccccc4s3)n2)cc1)N1CCC(N2CCCC2)CC1 | binding | competition with immobilised ligand | 1 µM | 47% |
| CN(C)c1nccc(-c2cnn3ncccc23)n1 | binding | – | 1 µM | 100% |
| O=c1nc(-c2ccccn2)sc2ccccc12 | cell-free assay | competition with immobilised ligand | 1 µM | 88% |
| COc1ncc2cc3ccccc3nc2c1C#N | cell-free assay | competition with immobilised ligand | 5 µM | 91% |
| CN(CCCC(F)(F)F)c1nccc(-c2cnn3ncccc23)n1 | binding | – | 1 µM | 91% |
